Experimental data from different studies.
Each line is one published result; the experiments were not run side by side.
Observed: cell growth or viability

SMILES	cell line	technique	time	setting	IC50
CC12C(=O)Nc3ccccc3C(=O)CCN1C(=O)c1ccccc12 (centres unmarked)	L6				> 300 µM
COc1cc2c3c(n(CCCN4CCOCC4)c(=O)c2cc1OC)-c1nc2c(cc1C3=O)OCO2	RS4-11	MTS	72 h		0.283 µM
CC(C)c1ccccc1[C@@H]1CCCN1C1CC2(CCN(c3ccc(C(=O)NS(=O)(=O)c4ccc(NC[C@H]5CC[C@](C)(O)CC5)c([N+](=O)[O-])c4)c(Oc4cnc5[nH]ccc5c4)c3)CC2)C1	RS4-11	ATP luminescence	48 h		0.00056 µM
Cc1cc(/C=C/C#N)cc(C)c1Nc1ccnc(Nc2ccc(C#N)cc2)n1	HK-1	MTT	48 h		7.59 µM
N=C(N/N=C/c1cccc([N+](=O)[O-])c1)N/N=C/c1cccc([N+](=O)[O-])c1	L6	resazurin	70 h		17.7 µM
COc1cc2c(cc1OC)-c1cc3ccc(OC)c(OCCN)c3c[n+]1CC2	NCI-H460	MTT	72 h		> 80 µM
Cc1c(C(=O)O)ccc2c3n(nc12)[C@@H]1[C@H](C3)N(CC2CC2)[C@@]2(C(=O)Nc3cc(Cl)ccc32)[C@H]1c1cccc(Cl)c1F	Colon 26	resazurin	72 h		0.259 µM
N=C(N/N=C/c1ccc(Oc2ccccc2)cc1)N/N=C/c1ccc(Oc2ccccc2)cc1	L6	resazurin	70 h		4.44 µM
CO/N=C1/CCN2C(=O)c3ccccc3C2C(=O)Nc2ccccc21 (centres unmarked)	L6				> 300 µM
COc1cc2nc(N3CCN(C(=O)c4ccco4)CC3)nc(N)c2cc1OC	HK-1	MTT	48 h		30 µM
C=C(F)C(=O)N1CCN(c2nc(OC[C@@H]3CCCN3C)nc3c2CCN(c2cccc4cccc(Cl)c24)C3)C[C@@H]1CC#N	A-427	ATP luminescence		3D culture	> 1 µM
N#Cc1cc(/C=N/NC(=N)N/N=C/c2ccc(OC(F)(F)F)cc2)ccc1F	L6	resazurin	70 h		7.05 µM
COc1cc2nc(N3CCN(C(=O)C4COc5ccccc5O4)CC3)nc(N)c2cc1OC (centres unmarked)	HNE1	MTT	48 h		22.4 µM
N=C(NN=CCc1ccc(OC(F)F)cc1)NN=CCc1ccc(OC(F)F)cc1	L6	resazurin	70 h		2.03 µM
O=C1CCN2C(=O)c3ccccc3C2C(=O)Nc2cc(F)ccc21 (centres unmarked)	L6				> 300 µM
COc1cc2c3c(n(CCCNC(C)C)c(=O)c2cc1OC)-c1nc2c(cc1C3=O)OCO2	RS4-11	MTS	72 h		0.053 µM
N=C(N/N=C/c1ccc(Oc2ccc(Cl)cc2)cc1)N/N=C/c1ccc(Oc2ccc(Cl)cc2)cc1	L6	resazurin	70 h		3.18 µM
O=C1CCN2C(=O)c3ccccc3C2C(=O)Nc2ccc(F)cc21 (centres unmarked)	L6				> 310 µM
O=C1CCC(N2Cc3c(C#CC4CCN(C(=O)[C@H]5CC[C@H](NC(=O)[C@H]6NC7(CCCCC7)[C@]7(C(=O)Nc8cc(Cl)ccc87)[C@H]6c6cccc(Cl)c6F)CC5)CC4)cccc3C2=O)C(=O)N1 (some centres unmarked)	RS4-11				0.062 µM
CO[C@]12C[C@@H](COC(=O)c3cncc(Br)c3)CN(C)[C@@H]1Cc1cn(C)c3cccc2c13	HNE1	MTT	48 h		1.45 µM
O=C1c2ccccc2C23C(=O)Nc4ccccc4C2(O)CCN13 (centres unmarked)	L6				> 330 µM
N#Cc1cc(C=NNC(=N)NN=Cc2ccc(F)c(C#N)c2)ccc1F	L6	resazurin	70 h		5.95 µM
CNC(=O)c1cc(Oc2ccc(NC(=O)Nc3ccc(Cl)c(C(F)(F)F)c3)cc2)ccn1	NCI-H460	MTT	72 h		3.81 µM
